# Compounds with a hit are over-represented: about 3.3% of the library has one in this group of screens.
# HTR1E antagonist: 5-HT1E receptor antagonists, primary screen, cell-based, HTS. inhibition, % at 6 µM. actives 0.99% (n = 65,000). AID 571, 2007. CHO 5-HT1E Ga15 NFAT-bla reporter, FRET, antagonist. 5-hydroxytryptamine receptor 1E (Homo sapiens), P28566;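 active = inhibition above a set limit, the mean inhibition across every tested compound plus 3 SD, cut at about 29% in these data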;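 also: signal is the 460 over 535 nm emission ratio of beta-lactamase substrate; 0% = agonist plus DMSO wells and 100% = wells without agonist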
# Target sequence (P28566 whole entry, looked up): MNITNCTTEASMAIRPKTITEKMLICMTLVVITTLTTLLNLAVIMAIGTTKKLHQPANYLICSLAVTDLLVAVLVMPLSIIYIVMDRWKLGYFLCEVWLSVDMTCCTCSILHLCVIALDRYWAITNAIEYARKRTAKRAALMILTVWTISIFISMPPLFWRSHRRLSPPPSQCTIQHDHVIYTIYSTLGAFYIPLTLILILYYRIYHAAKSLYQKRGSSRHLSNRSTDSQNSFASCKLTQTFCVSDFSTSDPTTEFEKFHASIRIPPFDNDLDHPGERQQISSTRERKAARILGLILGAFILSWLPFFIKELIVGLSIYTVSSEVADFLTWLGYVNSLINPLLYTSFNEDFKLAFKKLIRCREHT
# HEK293 NFkB inh: inhibitors of PMA/ionomycin-induced NF-kB reporter, primary screen, antigen receptor NF-kB inhibitor project, cell-based, HEK-293 luciferase reporter, luminescence; HEK-293 NF-kB luciferase reporter; inhibition, % at 3 µM; actives 0.21% (n = 62,000); AID 465, 2006;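 active = inhibition above the mean of all tested compounds plus 3 SD, cut at about 40% in these data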;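 also: 0% = stimulated DMSO wells and 100% = 10 µM reference inhibitor 5653914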
#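 System – HEK-293 cells with stable firefly luciferase reporter driven by four HIV NF-kB elements · Doses – one dose, 3 µM · Schedule – 1 h compound pre-incubation, 16 h PMA/ionomycin at 37 °C · Technique – luminescence from luciferase substrate reagent · Measure – percent inhibition normalized per plate to DMSO and reference-inhibitor controls · Replicates – tested once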
# HTR1A agonist: human 5-HT1a receptor agonists, primary screen, cell-based, CHO, Ga15 NFAT-bla reporter; 5-hydroxytryptamine receptor 1A (Homo sapiens), P08908; actives 0.56% (n = 65,000); CHO 5-HT1a Ga15 NFAT-bla reporter, FRET ratio; 0% basal, 100% maximal reference agonist; activation, % at 10 µM;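 active = activation above the screen-wide mean activation plus 3 SD, cut at about 19% in these data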;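 also: 0% = DMSO wells and 100% = 5-CT at EC100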
# HTR1E agonist: 5-HT1E receptor agonists, primary screen, cell-based, HTS; 5-hydroxytryptamine receptor 1E (Homo sapiens), P28566; CHO 5-HT1E Ga15 NFAT-bla reporter, FRET; 0% DMSO wells, 100% control agonist wells; activation, % at 6 µM; actives 0.69% (n = 65,000);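 active = activation above a set limit, the screen-wide mean activation plus 3 SD, cut at about 8.5% in these data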;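 also: 100% = positive control agonist at 1 µM giving full maximal response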
# Jurkat viability: cytotoxicity toward Jurkat T cells, primary screen, cytotoxicity control, cell-based, Jurkat E6.1, 60K MLSMR library; AID 463, 2006; actives 1.2% (n = 56,000); inhibition, % at 4 µM; Jurkat E6.1 viability, ATP luminescence, 48 h;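 active = inhibition above the mean inhibition of all tested compounds plus 3 SD, cut at about 28% in these data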
# 5-HT1A blocker: human 5-HT1a receptor antagonists, primary screen, cell-based, CHO, Ga15 NFAT-bla reporter; actives 0.68% (n = 62,000); inhibition, % at 10 µM; AID 612, 2007; 5-hydroxytryptamine receptor 1A (Homo sapiens), P08908; CHO 5-HT1a Ga15 NFAT-bla reporter, antagonist mode;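 active = inhibition above the mean of all tested compounds plus 3 SD, cut at about 43% in these data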;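 also: receptor stimulated by 5-CT agonist at 100 nM near EC80; beta-lactamase reporter measured by ratiometric fluorescence of a cleavable substrate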
# Numbers without * were called inactive; . = no result shown.
SMILES,HTR1E antagonist,HEK293 NFkB inh,HTR1A agonist,HTR1E agonist,Jurkat viability,5-HT1A blocker
CCOc1cc2[nH]c(=O)n(CCCCC(=O)NC3CCCCC3)c(=O)c2cc1OCC,1,-6,-3,0,1,-10
CCCCC(CC)Cn1c(N)c(C#N)c2nc3ccccc3nc21 (configuration not stated),-14,5,46*,17*,-2,-68
CN(C)CCCN(CCCNC(=O)/C=N/O)Cc1ccccc1,5,.,-3,26*,.,.
CCOC(=O)CSc1cccc2cccnc12,40*,11,-5,1,3,9
CN(C)CCOC(=O)CCc1ccccc1,-4,4,-6,0,-2,-28
CC(=O)Nc1ccccc1NC(=O)CN(C)S(=O)(=O)c1ccc(C)cc1,-7,12,-2,1,-8,0
COc1ccc(C2=Nn3c(nnc3-c3ccccc3OC)SC2)cc1OC,87*,47*,-1,2,99*,75*
CCOC(=O)CCc1c(C)c2ccc(O)cc2oc1=O,-7,14,1,0,-3,-12
Cc1ccc(S(=O)(=O)NC(CC(=O)NC2CCCC2)c2ccco2)cc1 (configuration not stated),1,13,-1,0,-3,-1
CCOC(=O)c1cnc2c(OC)cccc2c1N1CCN(c2ccc(OC)cc2)CC1,-9,12,2,2,-6,8
Cc1ccc(S(=O)(=O)N2c3ccc(S(N)(=O)=O)cc3CC2C)cc1 (configuration not stated),14,8,86*,-1,-4,7
Cn1c(C(=O)NC2CCCC2)cc2c(=O)n(C)c3ccccc3c21,-2,6,0,0,8,-16
CC1(C)CC(=O)C(C=Nc2ccc(O)cc2)=C(O)C1,10,21,-5,0,6,12
CCCCNS(=O)(=O)c1ccc2nc(SCC(=O)c3ccc(C#N)cc3)[nH]c2c1,-6,11,-2,0,1,-22
O=C(O)c1ccc2cccc(Cl)c2c1O,1,14,-3,0,0,52*
CCCCCCOc1ccc(/C(N)=N/O)cc1,-12,-21,-1,0,97*,7
CC(C)(C)c1[nH]nc2c1C(Cc1ccccc1)C(C#N)=C(N)O2 (configuration not stated),-5,15,-1,0,-3,-5
COc1cc2c(O)c3c(c(-c4ccc5c(c4)OCO5)c2cc1OC)C(=O)OC3,34*,34,-1,-1,60*,21
CCOc1ccccc1N1CC(O)=C(c2nc3ccccc3s2)C1=N,9,30,-2,-1,78*,27
COc1cc(C2NC(=O)NC(C)=C2C(=O)OC2CCCCC2)cc(Br)c1O (configuration not stated),0,18,-1,0,-4,0
COc1ccc(C2N(c3ccc(F)cc3)C(=O)C3CCCN32)cc1 (configuration not stated),88*,6,-6,0,0,16
NS(=O)(=O)c1ccc(NC(=O)COC(=O)CCNC(=O)NC23CC4CC(CC(C4)C2)C3)cc1,-16,26,1,0,.,2
CCCOc1ccccc1C1CC(=O)Nc2cc3c(cc21)OCCO3 (configuration not stated),71*,47*,-1,0,98*,75*
Cc1cccc(Cn2c(NCCO)nc3c2c(=O)n(C)c(=O)n3C)c1,-3,10,-1,1,89*,5
Cc1ccc(-c2csc3ncnc(-n4nc(C)cc4N)c23)cc1,-8,11,-1,8.7*,4,-4
SMILES,HTR1E antagonist,HEK293 NFkB inh,HTR1A agonist,HTR1E agonist,Jurkat viability,5-HT1A blocker
CC1(C)Cc2c(c(N3CCOCC3)nc3snc(N)c23)CO1,11,.,359*,1,.,.
CCOC(=O)C1CCCN(C(=O)Cn2nc(Cc3cccnc3)c3ccccc3c2=O)C1 (configuration not stated),-1,15,38*,1,5,0
CCOc1ccc2cc(C#N)c(SCC(=O)NC(C)CC)nc2c1 (configuration not stated),5,4,5,1,2,5
CCN(CC)CCCNC(=O)N[C@@H](Cc1ccccc1)C(=O)O,-7,10,-1,0,4,-4
COc1cc(C2C(C#N)=C(N)Oc3cc(N(C)C)ccc32)cc2c1OCO2 (configuration not stated),43*,63*,-2,0,15,4
COc1ccc(OC)c(CN2CCN(c3ccccc3OC)CC2)c1,7,-3,-2,5,10,53*
C=CCNc1nc2c(c(=O)n(C)c(=O)n2C)n1CC(=C)C,-5,16,1,0,4,-3
O=c1cc(-c2ccccc2)[nH]c2ccccc12,53*,30,-1,-1,93*,33
CCC(c1nnnn1C(C)(C)C)N1CCN(c2cc(Cl)ccc2C)CC1 (configuration not stated),-2,12,-2,-1,4,44*
CCc1nc(SCC(=O)Nc2nccs2)c2oc3ccccc3c2n1,38*,6,1,4,14,2
COc1cc2c(cc1OC)-c1cc(Nc3ccc4c(c3)OCCO4)nc(=O)n1CC2,40*,30,-1,0,2,14
O=C(CSc1nnc2sc3ccccc3n12)c1ccco1,12,-10,-1,-1,1,-14
O=C(O)c1cc(Cl)c2ccccc2c1O,10,7,2,0,9,1
CCOC(=O)N1CCN(c2c(NCc3ccccc3OC)c(=O)c2=O)CC1,12,5,-1,0,1,8
CCC(C)NC(=O)N[C@@H](Cc1ccccc1)C(=O)O (some centres not stated),1,4,61*,0,-3,-2
O=C(CSc1nnc(C23CC4CC(CC(C4)C2)C3)o1)Nc1ccc(N2CCOCC2)c(Cl)c1,3,25,-1,-2,9,6
Cc1ccc(-n2ncc3c(N4CCCC4)ncnc32)c(C)c1,13,.,0,0,.,.
NC(Cc1ccc2nonc2c1)C(=O)O (configuration not stated),-11,-5,54*,0,3,3
